H69AR inhibit – blocks growth of human H69AR lung tumor cells; 6% of 85,000 active; viability, % at 10 µM; H69AR lung tumor viability, ATP luminescence, 72 h; hits give low values;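 active means viability at or below 40%; inactive means viability above 40%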;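 further: multidrug resistant small cell line overexpressing MRP-1 efflux transporter; 100% = mean luminescence of untreated control wells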
bCat KO growth – beta-catenin-lacking colon tumor cell growth suppression; viability, % at 10 µM; HCT116 beta-catenin knockout viability, CellTiter-Glo, 60 h; hits give low values; 1.5% of 140,000 active;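 active means viability at or under a set limit, the compound median less 4 SD, cut at about 6% in these data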;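 further: 0% = Hyamine 1622 control at 20 µM and 100% = untreated cell control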
Lung fibro prol – blocks proliferation of human lung fibroblasts. LL 47 human lung fibroblast viability, ATP luminescence; hits give low values. viability, % at 10 µM. 1.1% of 85,000 active. AID 719;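 active means viability at or below 50% in the single dose screen; inactive means viability above 50%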;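 further: compound exposure lasted 72 h before the ATP readout; 100% = median luminescence of untreated cell-only wells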
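Times – overnight cell rest, 72 h compound treatment at 37 °C · Test system – human lung fibroblast line LL 47, low passage · Amount – 1,150 cells in each well · Controls – cell-only wells, no compound · Doses – 0.1% DMSO in all compound wells · Measured by – CellTiter-Glo luminescence · Buffer or medium – IMEM plus 15% FBS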
HUVEC prolif 384 – inhibitors of human endothelial cell proliferation. HUVEC proliferation, CellTiter-Glo luminescence, 72 h; hits give low values. viability, % at 10 µM (by protocol). 1.1% of 86,000 active. AID 648;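 active means viability at or below 30%; inactive means viability above 30%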;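 further: 100% = median luminescence of DMSO-only cell control wells on each plate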
PTEN del growth – suppresses growth of cells with PTEN deletion. 1.2% of 140,000 active. AID 827. viability, % at 10 µM. HCT116 PTEN-null viability, CellTiter-Glo, 60 h; hits give low values;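 active means viability at or below a set limit, 4 SD under the median of all tested compounds, cut at about 3.7% in these data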;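 further: PTEN knockout HCT116 line with beta catenin targeted HCT116 as companion control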
* = called active by the depositor. This excerpt belongs to a sample that is enriched for hits.

OC(COCC(F)(F)C(F)(F)C(F)(F)C(F)F)Cn1c2ccc(Cl)cc2c2cc(Cl)ccc21 (configuration not stated) was read as bCat KO growth 2.2* and PTEN del growth 1.7*.
O=[N+]([O-])c1ccc(O)c(/C=N/Nc2ccccn2)c1 was read as bCat KO growth 11.7 and PTEN del growth 12.7.
Screening Cc1ccc(CNC(=O)N[C@@H](Cc2ccccc2)C(=O)O)cc1 returned bCat KO growth 93.3 and PTEN del growth 97.5.
CCOC(=O)C1CCCN(C(=O)c2sc3nc(-c4ccc(F)cc4)cn3c2C)C1 (configuration not stated) was read as H69AR inhibit 52.4, bCat KO growth 88.3, Lung fibro prol 97.5, HUVEC prolif 384 89.8 and PTEN del growth 82.5.
Cn1c(=O)oc2cc(S(=O)(=O)Nc3cccc4c3CCCC4)ccc21 was read as H69AR inhibit 100.1, bCat KO growth 83.8, Lung fibro prol 91.9, HUVEC prolif 384 93.1 and PTEN del growth 74.4.
For Nc1ccc2nc(-c3ccc(Cl)cc3)[nH]c2c1 the results were H69AR inhibit 17.2*, bCat KO growth 67.6, Lung fibro prol 87.6, HUVEC prolif 384 94.7 and PTEN del growth 66.8.
Screening O=[N+]([O-])c1ccc(N=Nc2ccc(O)cc2O)cc1 returned H69AR inhibit 3.2*, bCat KO growth 1.9*, Lung fibro prol 40.4*, HUVEC prolif 384 18.3* and PTEN del growth 2.4*.
O=c1c2cccc3c(N4CCOCC4)ccc(c32)c2nc3ccccc3n12 was read as H69AR inhibit 28.0*, Lung fibro prol 92.8 and HUVEC prolif 384 49.6.
`COc1ccc2[nH]c(=O)c(CN(Cc3ccco3)C(=O)c3ccccc3)cc2c1` gave H69AR inhibit 58.6, bCat KO growth 79.0, Lung fibro prol 99.9, HUVEC prolif 384 109.2 and PTEN del growth 83.8.
For COc1cc(/C=c2\sc3n(c2=O)C(c2ccccc2)C(c2ccccc2)=NN=3)ccc1O (configuration not stated) the results were H69AR inhibit 63.6, bCat KO growth 90.7, Lung fibro prol 100.6, HUVEC prolif 384 97.0 and PTEN del growth 62.9.
For COc1ccc(/C=c2\s/c(=C/C(=O)c3ccc(C)cc3)[nH]c2=O)cc1OC the results were bCat KO growth 56.7 and PTEN del growth 34.1.
Screening CCOC(=O)c1sc(NC(=O)C2CCCO2)c(C(=O)OCC)c1C (configuration not stated) returned H69AR inhibit 90.0, Lung fibro prol 102.7 and HUVEC prolif 384 98.9.
For c1ccc(COc2ccc(OCCCNC3CCCC3)cc2)cc1 the results were H69AR inhibit 39.9*, bCat KO growth 52.0, Lung fibro prol 76.5, HUVEC prolif 384 58.9 and PTEN del growth 46.3.
Cc1cccc(Nc2nc(N)c([N+](=O)[O-])c(N3CCN(C)CC3)n2)c1 was read as bCat KO growth 76.2 and PTEN del growth 66.7.
`COc1ccc(-c2nn(-c3ccccc3)cc2C(=O)OCC(=O)c2ccc(C)c([N+](=O)[O-])c2)cc1` gave bCat KO growth 77.5 and PTEN del growth 63.8.
Nc1ccc(-c2nc3c(Cl)c(N)ccc3[nH]2)cc1 was read as H69AR inhibit 21.0*, bCat KO growth 87.8, Lung fibro prol 97.8, HUVEC prolif 384 85.4 and PTEN del growth 84.3.
Screening Cc1ccc(Cl)cc1N1CCN(C(=O)c2cn(C)c(=O)c3c2c2ccccc2n3C)CC1 returned H69AR inhibit 3.4*, bCat KO growth 1.4*, Lung fibro prol 55.4, HUVEC prolif 384 33.3 and PTEN del growth 1.3*.
`CCN1C(=O)C(O)(C2COC(C)(C)CC2=O)c2ccccc21` (configuration not stated) gave H69AR inhibit 59.0, bCat KO growth 53.7, Lung fibro prol 96.6, HUVEC prolif 384 88.7 and PTEN del growth 58.7.
Screening COC(=O)c1cc(=O)n(CCc2ccccc2)c(=Nc2ccc(F)cc2)s1 returned H69AR inhibit 1.3*, bCat KO growth 10.0, Lung fibro prol 88.2, HUVEC prolif 384 54.1 and PTEN del growth 7.7.
O=C(Oc1c(Cl)cc(Cl)c2cccnc12)c1cccs1 was read as H69AR inhibit 27.4*, bCat KO growth 12.3, Lung fibro prol 60.9, HUVEC prolif 384 47.8 and PTEN del growth 11.5.
`Cc1ccc(C(=O)Nc2ncc(Cc3ccc(F)cc3)s2)o1` gave H69AR inhibit 88.9, bCat KO growth 88.5, Lung fibro prol 92.4, HUVEC prolif 384 29.5* and PTEN del growth 87.5.
O=S1(=O)N=C2CCCN2C(c2ccc(F)cc2)N1 (configuration not stated) was read as H69AR inhibit 100.6, bCat KO growth 89.4, Lung fibro prol 102.3, HUVEC prolif 384 103.0 and PTEN del growth 95.0.
Screening COc1ccc(C2=Nn3c(nnc3-c3ccccc3)SC2)cc1OC returned H69AR inhibit 84.1, bCat KO growth 86.6, Lung fibro prol 93.6, HUVEC prolif 384 90.8 and PTEN del growth 93.7.
CN(/N=C/c1cccs1)c1cc(=O)n(C)c(=O)[nH]1 was read as H69AR inhibit 93.8, bCat KO growth 89.1, Lung fibro prol 104.2, HUVEC prolif 384 15.4* and PTEN del growth 90.0.
CCc1cc2c(SCC(=O)c3ccc(C)cc3)ncnc2s1 was read as H69AR inhibit 87.9, bCat KO growth 95.6, Lung fibro prol 120.1, HUVEC prolif 384 103.0 and PTEN del growth 97.6.
For O=C(Nc1ccnc(-c2cccnc2)n1)c1cccc(Cl)c1Cl the results were bCat KO growth 88.4 and PTEN del growth 95.9.
For COc1cc(/C=N/NC(=S)Nc2cccc(S(=O)(=O)N(C)C)c2)ccc1O the results were bCat KO growth 88.5 and PTEN del growth 76.2.
`COc1ccc(CC(=O)Nc2ccc(-c3noc(COc4ccccc4C)n3)cc2)cc1` gave H69AR inhibit 84.1, bCat KO growth 109.1, Lung fibro prol 101.9, HUVEC prolif 384 97.1 and PTEN del growth 104.3.
Screening Cc1ccc2[nH]c(=O)c(CN(Cc3ccco3)C(=O)c3ccncc3)cc2c1 returned H69AR inhibit 23.1*, bCat KO growth 28.2, Lung fibro prol 83.0, HUVEC prolif 384 57.7 and PTEN del growth 23.8.
`O=C(N/N=C/c1sc2ccccc2c1O)c1ccccc1` gave bCat KO growth 4.0* and PTEN del growth 3.7*.
COc1ccc(-c2[nH]ncc2Oc2ccccc2OC)c(O)c1 was read as H69AR inhibit 38.6*, bCat KO growth 81.9, Lung fibro prol 100.7, HUVEC prolif 384 97.9 and PTEN del growth 91.3.
For CCC(=O)Nc1cccc(C(=O)/C=C/c2ccccc2)c1 the results were bCat KO growth 1.6* and PTEN del growth 1.4*.
`O=S1(=O)C=C(Sc2nnc(-c3ccccc3)o2)c2ccccc21` gave H69AR inhibit 0.3*, bCat KO growth 1.2*, HUVEC prolif 384 10.7* and PTEN del growth 0.9*.
O=C(CN1CCN(S(=O)(=O)c2ccc(Br)cc2)CC1)Nc1ccc(F)cc1 was read as H69AR inhibit 1.6*, bCat KO growth 79.5, Lung fibro prol 99.0, HUVEC prolif 384 92.5 and PTEN del growth 75.4.
`O=C(/C=C/c1cccs1)N1CCN(Cc2ccc3c(c2)OCO3)CC1` gave bCat KO growth 82.4 and PTEN del growth 88.4.
